Experimental data: ChEMBL document CHEMBL3232764, “Influence of the adamantyl moiety on the activity of biphenylacrylohydroxamic acid-based HDAC inhibitors” (Eur J Med Chem, 2014)

Key:
[1] = system: IGROV-1; experiment: Antiproliferative activity against human IGROV1 cells assessed as growth inhibition after 72 hrs; format: functional, cell-based; conditions: IGROV-1, 72 h
In short: (§1)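 Log-phase cells seeded in duplicate in 6-well plates; drug added 24 h after seeding. Cells harvested 72 h after drug exposure and counted with a cell counter. IC50 = drug concentration giving 50% reduction in cell number versus untreated control.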

[2] = system: HCT-116; experiment: Antiproliferative activity against human HCT116 cells assessed as growth inhibition after 72 hrs; format: functional, cell-based; conditions: HCT-116, 72 h; in short: as §1
[3] = Antiproliferative activity against p53 defective cis-platinum-resistant human IGROV1/Pt1 cells assessed as growth inhibition after 72 hrs; format: functional, cell-based; conditions: IGROV-1/Pt1, 72 h; in short: as §1
[4] = cells; format: functional, cell-based; conditions: Homo sapiens, NCI-H460, 72 h
[5] = system: IGROV-1; experiment: Induction of apoptosis in human IGROV1 cells at IC80 after 72 hrs by TUNEL and flow cytometry analysis (reference value: 4%); format: functional
[6] = molecular target: Histone deacetylase 3 (Homo sapiens, UniProt O15379)
Histone deacetylase 3, sequence (O15379 whole entry): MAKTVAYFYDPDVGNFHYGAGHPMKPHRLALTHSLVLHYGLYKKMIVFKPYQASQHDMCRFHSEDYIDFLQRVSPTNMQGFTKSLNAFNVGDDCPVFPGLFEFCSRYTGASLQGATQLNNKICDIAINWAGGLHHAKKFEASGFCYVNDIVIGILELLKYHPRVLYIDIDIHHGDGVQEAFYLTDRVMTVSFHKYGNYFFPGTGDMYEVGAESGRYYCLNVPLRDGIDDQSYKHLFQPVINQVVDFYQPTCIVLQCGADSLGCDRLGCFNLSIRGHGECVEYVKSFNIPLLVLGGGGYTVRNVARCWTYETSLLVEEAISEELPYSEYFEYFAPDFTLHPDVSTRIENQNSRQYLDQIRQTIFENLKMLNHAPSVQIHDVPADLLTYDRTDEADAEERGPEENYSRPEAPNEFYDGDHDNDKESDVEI

[7] = molecular target: Histone deacetylase 4 (Homo sapiens, UniProt P56524); experiment: Inhibition of human HDAC4 using fluorogenic tetrapeptide RHKKAc as substrate
Histone deacetylase 4, sequence (P56524 whole entry): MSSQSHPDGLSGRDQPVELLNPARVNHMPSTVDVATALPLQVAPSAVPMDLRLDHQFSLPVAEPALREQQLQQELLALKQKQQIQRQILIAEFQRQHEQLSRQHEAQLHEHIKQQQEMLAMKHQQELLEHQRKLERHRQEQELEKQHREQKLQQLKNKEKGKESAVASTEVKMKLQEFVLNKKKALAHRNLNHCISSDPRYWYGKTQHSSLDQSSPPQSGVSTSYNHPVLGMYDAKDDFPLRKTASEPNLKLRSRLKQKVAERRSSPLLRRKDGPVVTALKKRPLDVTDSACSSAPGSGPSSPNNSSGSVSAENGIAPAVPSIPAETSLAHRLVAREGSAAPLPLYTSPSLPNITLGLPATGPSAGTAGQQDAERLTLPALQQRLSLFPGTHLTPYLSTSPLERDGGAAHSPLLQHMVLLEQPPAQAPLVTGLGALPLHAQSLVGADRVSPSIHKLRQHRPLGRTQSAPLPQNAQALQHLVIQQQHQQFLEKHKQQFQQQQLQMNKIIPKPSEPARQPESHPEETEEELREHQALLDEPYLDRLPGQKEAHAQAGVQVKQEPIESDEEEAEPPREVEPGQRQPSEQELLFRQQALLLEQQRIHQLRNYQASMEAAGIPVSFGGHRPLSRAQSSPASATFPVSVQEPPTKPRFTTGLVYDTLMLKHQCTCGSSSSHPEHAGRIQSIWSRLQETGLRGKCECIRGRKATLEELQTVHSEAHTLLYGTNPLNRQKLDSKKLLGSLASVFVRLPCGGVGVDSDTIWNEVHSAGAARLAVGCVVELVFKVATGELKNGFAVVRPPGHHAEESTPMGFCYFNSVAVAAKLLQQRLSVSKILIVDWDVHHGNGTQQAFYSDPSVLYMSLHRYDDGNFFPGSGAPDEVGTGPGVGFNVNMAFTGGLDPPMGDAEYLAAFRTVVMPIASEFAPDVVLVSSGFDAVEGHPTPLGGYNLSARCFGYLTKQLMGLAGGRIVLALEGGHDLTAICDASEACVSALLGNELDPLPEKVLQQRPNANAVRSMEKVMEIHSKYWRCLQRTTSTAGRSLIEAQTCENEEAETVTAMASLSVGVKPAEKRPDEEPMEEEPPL

[8] = molecular target: Histone deacetylase 5 (Homo sapiens, UniProt Q9UQL6); experiment: Inhibition of human HDAC5 using fluorogenic tetrapeptide RHKKAc as substrate
Histone deacetylase 5, sequence (Q9UQL6 whole entry): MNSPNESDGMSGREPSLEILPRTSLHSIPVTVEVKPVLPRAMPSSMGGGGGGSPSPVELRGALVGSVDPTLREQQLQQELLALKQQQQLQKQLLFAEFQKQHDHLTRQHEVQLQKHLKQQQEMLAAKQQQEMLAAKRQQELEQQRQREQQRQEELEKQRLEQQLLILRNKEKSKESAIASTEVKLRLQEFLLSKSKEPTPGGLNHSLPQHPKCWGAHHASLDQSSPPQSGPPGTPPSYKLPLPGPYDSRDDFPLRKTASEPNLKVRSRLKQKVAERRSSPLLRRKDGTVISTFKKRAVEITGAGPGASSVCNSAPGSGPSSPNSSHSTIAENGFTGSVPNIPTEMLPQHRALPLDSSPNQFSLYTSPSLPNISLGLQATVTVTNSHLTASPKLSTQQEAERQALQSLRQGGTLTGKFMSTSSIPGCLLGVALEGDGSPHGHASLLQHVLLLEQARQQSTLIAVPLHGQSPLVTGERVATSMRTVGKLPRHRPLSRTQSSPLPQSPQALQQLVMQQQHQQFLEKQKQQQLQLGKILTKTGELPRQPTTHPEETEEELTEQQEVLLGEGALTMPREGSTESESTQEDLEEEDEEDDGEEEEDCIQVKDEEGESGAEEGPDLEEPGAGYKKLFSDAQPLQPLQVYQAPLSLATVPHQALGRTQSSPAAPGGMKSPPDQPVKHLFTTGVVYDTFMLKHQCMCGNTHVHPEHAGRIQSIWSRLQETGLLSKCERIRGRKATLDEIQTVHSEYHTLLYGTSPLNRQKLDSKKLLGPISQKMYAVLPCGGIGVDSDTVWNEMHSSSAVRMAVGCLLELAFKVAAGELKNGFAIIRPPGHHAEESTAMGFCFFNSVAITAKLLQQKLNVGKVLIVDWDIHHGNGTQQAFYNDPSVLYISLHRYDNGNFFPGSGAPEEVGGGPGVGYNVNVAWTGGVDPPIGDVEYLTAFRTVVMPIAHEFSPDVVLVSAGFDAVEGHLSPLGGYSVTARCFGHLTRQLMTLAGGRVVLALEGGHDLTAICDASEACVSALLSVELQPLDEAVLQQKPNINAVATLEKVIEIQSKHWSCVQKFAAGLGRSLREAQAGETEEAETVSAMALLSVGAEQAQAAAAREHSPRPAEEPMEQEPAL

[9] = molecular target: T1, Histone deacetylase 11 (Homo sapiens, UniProt Q96DB2); experiment: Inhibition of human HDAC11 using fluorogenic tetrapeptide RHKKAc as substrate
T1 sequence (Q96DB2 whole entry): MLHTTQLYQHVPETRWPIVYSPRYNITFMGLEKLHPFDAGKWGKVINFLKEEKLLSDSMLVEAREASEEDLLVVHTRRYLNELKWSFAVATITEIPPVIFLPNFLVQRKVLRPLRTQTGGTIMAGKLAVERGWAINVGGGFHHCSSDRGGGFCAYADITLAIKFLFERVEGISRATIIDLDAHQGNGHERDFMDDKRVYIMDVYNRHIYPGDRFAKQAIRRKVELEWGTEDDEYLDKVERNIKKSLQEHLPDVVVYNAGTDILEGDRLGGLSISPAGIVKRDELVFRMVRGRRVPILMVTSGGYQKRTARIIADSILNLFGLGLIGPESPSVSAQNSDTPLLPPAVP

[10] = molecular target: T2, Polyamine deacetylase HDAC10 (Homo sapiens, UniProt Q969S8); experiment: Inhibition of human HDAC10 using fluorogenic tetrapeptide RHKKAc as substrate
T2 sequence (Q969S8 whole entry): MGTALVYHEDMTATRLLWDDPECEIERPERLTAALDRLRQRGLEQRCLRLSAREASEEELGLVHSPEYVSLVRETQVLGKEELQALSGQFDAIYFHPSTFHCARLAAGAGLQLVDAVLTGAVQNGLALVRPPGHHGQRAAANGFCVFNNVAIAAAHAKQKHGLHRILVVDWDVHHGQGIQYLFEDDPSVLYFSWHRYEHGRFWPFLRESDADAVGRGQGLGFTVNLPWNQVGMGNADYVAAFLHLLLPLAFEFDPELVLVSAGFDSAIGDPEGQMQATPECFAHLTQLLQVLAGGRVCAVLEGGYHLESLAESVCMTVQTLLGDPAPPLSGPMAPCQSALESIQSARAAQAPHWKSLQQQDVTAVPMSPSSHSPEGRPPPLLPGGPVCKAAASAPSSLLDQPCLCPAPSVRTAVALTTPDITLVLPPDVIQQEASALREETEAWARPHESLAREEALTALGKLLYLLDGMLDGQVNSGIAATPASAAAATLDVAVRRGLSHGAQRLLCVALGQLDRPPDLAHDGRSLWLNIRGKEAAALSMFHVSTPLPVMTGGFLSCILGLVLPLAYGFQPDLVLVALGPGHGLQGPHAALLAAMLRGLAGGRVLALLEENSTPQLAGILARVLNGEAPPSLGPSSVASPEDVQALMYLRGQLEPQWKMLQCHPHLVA

[11] = molecular target: Histone deacetylase 1 (Homo sapiens, UniProt Q13547); experiment: Inhibition of human HDAC1 using fluorogenic tetrapeptide RHKKAc as substrate
Histone deacetylase 1, sequence (Q13547 whole entry): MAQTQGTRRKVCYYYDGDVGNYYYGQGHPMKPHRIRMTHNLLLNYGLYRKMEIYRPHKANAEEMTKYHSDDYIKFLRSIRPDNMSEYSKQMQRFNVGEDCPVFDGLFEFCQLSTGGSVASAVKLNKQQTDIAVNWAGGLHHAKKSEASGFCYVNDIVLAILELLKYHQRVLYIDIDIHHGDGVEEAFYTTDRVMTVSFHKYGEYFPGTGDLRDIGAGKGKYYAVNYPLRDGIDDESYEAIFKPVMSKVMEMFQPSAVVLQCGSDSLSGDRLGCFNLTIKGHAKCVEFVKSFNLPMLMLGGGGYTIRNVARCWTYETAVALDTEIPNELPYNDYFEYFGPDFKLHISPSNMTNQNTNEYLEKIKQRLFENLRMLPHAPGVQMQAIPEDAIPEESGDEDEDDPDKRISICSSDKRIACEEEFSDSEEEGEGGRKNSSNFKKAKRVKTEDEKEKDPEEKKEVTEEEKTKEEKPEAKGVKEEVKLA

[12] = molecular target: Histone deacetylase 9 (Homo sapiens, UniProt Q9UKV0); experiment: Inhibition of human HDAC9 using fluorogenic tetrapeptide RHKKAc as substrate
Histone deacetylase 9, sequence (Q9UKV0 whole entry): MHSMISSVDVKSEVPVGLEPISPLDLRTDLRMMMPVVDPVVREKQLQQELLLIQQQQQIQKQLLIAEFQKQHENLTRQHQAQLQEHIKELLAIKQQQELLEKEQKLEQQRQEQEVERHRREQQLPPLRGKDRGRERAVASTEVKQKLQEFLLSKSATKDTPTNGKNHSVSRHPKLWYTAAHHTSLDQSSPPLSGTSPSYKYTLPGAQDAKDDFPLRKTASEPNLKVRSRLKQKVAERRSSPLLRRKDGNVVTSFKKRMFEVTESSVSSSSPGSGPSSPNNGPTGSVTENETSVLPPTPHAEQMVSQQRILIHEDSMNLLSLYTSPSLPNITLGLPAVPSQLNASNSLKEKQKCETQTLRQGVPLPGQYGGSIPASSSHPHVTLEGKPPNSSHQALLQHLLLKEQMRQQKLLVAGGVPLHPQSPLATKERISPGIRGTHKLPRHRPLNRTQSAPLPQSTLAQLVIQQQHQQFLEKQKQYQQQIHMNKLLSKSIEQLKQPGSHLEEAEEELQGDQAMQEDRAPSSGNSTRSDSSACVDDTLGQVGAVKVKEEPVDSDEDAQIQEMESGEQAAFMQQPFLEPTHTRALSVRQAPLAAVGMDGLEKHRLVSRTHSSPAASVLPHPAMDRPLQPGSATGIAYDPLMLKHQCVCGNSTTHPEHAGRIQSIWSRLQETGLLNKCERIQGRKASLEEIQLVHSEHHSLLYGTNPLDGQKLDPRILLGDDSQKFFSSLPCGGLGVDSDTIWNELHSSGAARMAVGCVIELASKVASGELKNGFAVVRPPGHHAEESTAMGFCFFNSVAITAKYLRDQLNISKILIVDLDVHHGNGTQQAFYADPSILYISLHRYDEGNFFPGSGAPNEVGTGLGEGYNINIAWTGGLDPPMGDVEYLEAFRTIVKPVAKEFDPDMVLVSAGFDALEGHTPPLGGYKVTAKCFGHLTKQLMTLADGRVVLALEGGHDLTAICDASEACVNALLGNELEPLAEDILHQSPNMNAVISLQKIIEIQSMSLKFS

[13] = molecular target: T3, Protein deacetylase HDAC6 (Homo sapiens, UniProt Q9UBN7); experiment: Inhibition of human HDAC6 using fluorogenic tetrapeptide RHKKAc as substrate
T3 sequence (Q9UBN7 whole entry): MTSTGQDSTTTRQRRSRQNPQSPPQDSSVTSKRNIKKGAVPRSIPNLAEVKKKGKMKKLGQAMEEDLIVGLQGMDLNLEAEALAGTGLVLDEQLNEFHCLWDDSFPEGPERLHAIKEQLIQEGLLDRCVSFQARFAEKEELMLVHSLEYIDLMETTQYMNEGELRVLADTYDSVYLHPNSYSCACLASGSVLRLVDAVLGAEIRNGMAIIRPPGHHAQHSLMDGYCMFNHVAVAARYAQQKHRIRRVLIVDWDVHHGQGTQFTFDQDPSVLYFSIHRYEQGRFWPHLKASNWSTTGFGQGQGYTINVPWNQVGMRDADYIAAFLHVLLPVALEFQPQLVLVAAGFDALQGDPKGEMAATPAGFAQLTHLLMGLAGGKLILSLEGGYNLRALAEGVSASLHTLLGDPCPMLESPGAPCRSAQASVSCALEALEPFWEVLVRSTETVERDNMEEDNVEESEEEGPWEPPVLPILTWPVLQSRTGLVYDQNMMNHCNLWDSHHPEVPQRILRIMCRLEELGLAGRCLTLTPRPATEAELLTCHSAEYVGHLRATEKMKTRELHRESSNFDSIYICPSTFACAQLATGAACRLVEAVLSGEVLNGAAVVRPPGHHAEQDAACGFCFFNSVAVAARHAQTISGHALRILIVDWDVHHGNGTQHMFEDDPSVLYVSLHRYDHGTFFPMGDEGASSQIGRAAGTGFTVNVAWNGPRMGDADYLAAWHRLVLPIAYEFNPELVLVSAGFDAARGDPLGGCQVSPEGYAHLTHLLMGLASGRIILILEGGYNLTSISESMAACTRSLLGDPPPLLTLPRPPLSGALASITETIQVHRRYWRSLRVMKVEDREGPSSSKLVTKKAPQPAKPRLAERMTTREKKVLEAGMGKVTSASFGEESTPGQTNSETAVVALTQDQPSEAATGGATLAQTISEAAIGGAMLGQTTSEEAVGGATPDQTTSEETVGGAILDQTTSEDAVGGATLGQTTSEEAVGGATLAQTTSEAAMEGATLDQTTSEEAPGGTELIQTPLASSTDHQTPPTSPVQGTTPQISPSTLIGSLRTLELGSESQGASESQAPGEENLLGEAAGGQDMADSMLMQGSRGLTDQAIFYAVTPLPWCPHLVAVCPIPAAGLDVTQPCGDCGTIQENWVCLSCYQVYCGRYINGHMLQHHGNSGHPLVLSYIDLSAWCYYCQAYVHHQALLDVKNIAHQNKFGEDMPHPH

[14] = molecular target: T4, Histone deacetylase 8 (Homo sapiens, UniProt Q9BY41); experiment: Inhibition of human HDAC8 using fluorogenic tetrapeptide RHKKAc as substrate
T4 sequence (Q9BY41 whole entry): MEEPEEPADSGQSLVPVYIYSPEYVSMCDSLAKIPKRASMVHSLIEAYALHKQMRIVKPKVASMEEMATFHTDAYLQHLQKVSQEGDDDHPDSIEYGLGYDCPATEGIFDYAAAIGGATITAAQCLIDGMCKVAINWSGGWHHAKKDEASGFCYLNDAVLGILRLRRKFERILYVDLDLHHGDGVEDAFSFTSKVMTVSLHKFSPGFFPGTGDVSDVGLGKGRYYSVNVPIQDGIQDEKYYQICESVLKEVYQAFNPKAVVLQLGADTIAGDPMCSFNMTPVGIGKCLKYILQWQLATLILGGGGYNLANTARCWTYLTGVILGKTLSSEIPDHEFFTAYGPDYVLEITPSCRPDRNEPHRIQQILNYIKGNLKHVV

[15] = molecular target: Histone deacetylase 2 (Homo sapiens, UniProt Q92769); format: cell-based, HeLa
Histone deacetylase 2, sequence (Q92769 whole entry): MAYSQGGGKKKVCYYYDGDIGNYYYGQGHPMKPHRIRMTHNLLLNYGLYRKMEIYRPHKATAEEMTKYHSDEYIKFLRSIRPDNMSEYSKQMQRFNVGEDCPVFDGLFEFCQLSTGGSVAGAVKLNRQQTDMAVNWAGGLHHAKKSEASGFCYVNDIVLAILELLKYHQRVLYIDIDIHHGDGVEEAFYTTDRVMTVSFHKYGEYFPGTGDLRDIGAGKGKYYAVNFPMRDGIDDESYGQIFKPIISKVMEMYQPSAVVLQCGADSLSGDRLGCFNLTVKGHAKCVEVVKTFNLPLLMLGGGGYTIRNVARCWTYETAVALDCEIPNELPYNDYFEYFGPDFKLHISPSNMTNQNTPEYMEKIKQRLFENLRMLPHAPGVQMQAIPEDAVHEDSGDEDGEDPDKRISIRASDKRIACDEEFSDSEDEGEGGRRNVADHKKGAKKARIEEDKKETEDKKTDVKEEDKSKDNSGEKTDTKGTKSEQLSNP

[16] = Cell cycle arrest in human IGROV1 cells assessed as accumulation at G2/M phase at IC80 after 24 hrs by propidium iodide staining-based flow cytometry (reference value: 13.21%); format: functional; conditions: IGROV-1
In short: (§2)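 Cell-cycle distribution in IGROV-1 cells read by flow cytometry of propidium iodide–stained cells.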

[17] = system: IGROV-1; experiment: Cell cycle arrest in human IGROV1 cells assessed as accumulation at G1 phase at IC80 after 24 hrs by propidium iodide staining-based flow cytometry (reference value: 49.98%); format: functional; in short: as §2
[18] = system: IGROV-1; experiment: Cell cycle arrest in human IGROV1 cells assessed as accumulation at S phase at IC80 after 24 hrs by propidium iodide staining-based flow cytometry (reference value: 36.81%); format: functional; in short: as §2

IC50 [2] [µM] | IC50 [4] [µM] | IC50 [6] [µM] | IC50 [7] [µM] | IC50 [8] [µM] | IC50 [9] [µM] | IC50 [10] [µM] | IC50 [11] [µM] | IC50 [12] [µM] | IC50 [13] [µM] | IC50 [14] [µM] | IC50 [15] [µM] | SMILES | IC50 [1] [µM] | IC50 [3] [µM] | Activity [5] [%] | Activity [16] [%] | Activity [17] [%] | Activity [18] [%]
1.4 | 1.3 | – | – | – | – | – | – | – | – | – | – | COc1ccc(-c2ccc3cc(C(=O)NO)ccc3c2)cc1C12CC3CC(CC(C3)C1)C2 | 1.5 | 4.16 | – | – | – | –
– | – | – | – | – | – | – | – | – | – | – | – | O=C(CCCCCCC(=O)Nc1ccccc1)NO [VORINOSTAT] | – | – | 37 | – | – | –
0.58 | 0.83 | 55.6 | 61.4 | 78.4 | 57.2 | > 100 | > 100 | 41.4 | 2.8 | 6.96 | 2.64 | O=C(/C=C/c1ccc(-c2ccc(O)c(C34CC5CC(CC(C5)C3)C4)c2)cc1)NO | 1.1 | 1.3 | – | – | – | –
– | – | 4.57 | 17.1 | 11.2 | 5.01 | 11 | 5.51 | 8.92 | 0.0418 | 0.162 | – | O=C(/C=C/c1ccc(-c2ccc(O)cc2)cc1)NO | – | – | – | – | – | –
– | – | – | – | – | – | – | – | – | – | – | – | O=C(/C=C/c1ccc(-c2ccccc2)cc1)NO | – | 4.3 | – | – | – | –
– | – | 84.5 | 99.4 | 29.6 | 73 | 91 | 8.55 | 39.3 | 0.0368 | 0.0698 | – | COc1ccc(-c2ccc(/C=C/C(=O)NO)cc2)cc1 | – | – | 90 | 2.11 | 42.05 | 55.84
